Assay outcomes from PubChem BioAssay.
Sampled rows, rich in hits. Any-hit rate of the full collection: about 2.1%.
BaF3 tox: counter-screen for JAK2V617F inhibitors: parental Ba/F3 viability inhibitors; CellTiter-Glo ATP luminescence; inhibition, % at 5.6 µM; hit rate 1.1% among 220,000; AID 1486;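 active means inhibition above a per-campaign cutoff, the mean inhibition of all tested compounds plus 3 SD, cut at about 27% in these data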;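 further: 0% = DMSO wells and 100% = JAK Inhibitor I control wells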
Ba/F3 V617F tox: loss of viability in JAK2V617F-driven Ba/F3 cells | Ba/F3 EpoR-JAK2V617F viability, ATP luminescence | inhibition, % at 5.6 µM | hit rate 1.1% among 220,000;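 active means inhibition above the campaign mean plus 3 SD over all tested compounds, cut at about 24% in these data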;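 further: cytokine-independent growth of Ba/F3 cells driven by EpoR plus mutant JAK2; 0% = DMSO-treated cells and 100% = JAK inhibitor I control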
bCat nuc transl: modulators of beta-catenin nuclear translocation. HeLa beta-catenin nuclear translocation, immunofluorescence imaging. nuclear translocation activity, % at 5 µM. hit rate 0.3% among 190,000. AID 1665;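 active means nuclear translocation activity above 50% at 5 µM, with a well cell count of 50 or more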;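 further: per-cell ratio of nuclear to cytoplasmic median beta-catenin stain intensity; plate controls were DMSO negative control for no effect and GSK-3 inhibitor IX positive control for full effect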
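System: HeLa cells, endogenous beta-catenin; compound dosing: 5 µM primary single dose, 0.1% DMSO, 0.02–20 µM confirmation series; incubation: 24 h compound exposure at 37°C, 5% CO2; signal: beta-catenin immunofluorescence imaging with DAPI; evaluation: % activation, nuclear-to-cytoplasmic median beta-catenin signal ratio per cell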
KLF5 inhibitor: kruppel-like factor 5 inhibition. inhibition, % at 5 µM. hit rate 0.23% among 290,000. DLD-1 KLF5 promoter-luciferase reporter, luminescence;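 active means inhibition above a per-plate limit of that plate's mean compound inhibition plus 3 SD, cut at about 60% in these data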;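 further: 0% = DMSO wells and 100% = LY294002 at 200 µM; higher means less KLF5 promoter-driven luciferase light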
MT stabilize HCS: stabilizes microtubules in HeLa cells | HeLa tubulin immunostaining HCS, 24 h; share of cells brighter than vehicle mean+2SD | % tubulin-high responders, % at 10 µM | hit rate 0.83% among 200,000 | AID 2205;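 active means plate Z-score above 3 for both tubulin-high and condensed-nucleus cell shares, with cell loss under 80%, at 10 µM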;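 further: anti alpha tubulin signal scored within the nucleus-defined area of each cell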
IEC-6 tox: counter-screen for KLF5 inhibitors: cytotoxicity in IEC-6 cells | AID 1825 | hit rate 0.78% among 290,000 | IEC-6 cytotoxicity, luminescence viability | inhibition, % at 5 µM;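 further: 0% = plate median of test compound wells and 100% = cytotoxic reference compound wells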
IEC-6 cytotox cf: IEC-6 cytotoxicity, confirmation assay; shares compounds with IEC-6 tox; IEC-6 rat intestinal epithelial viability, luminescence; inhibition, % at 5 µM; hit rate 63% among 1,900;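 further: 0% = vehicle and 100% = reference cytotoxic drug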
* marks the source's active call; other numbers are inactive results; · = no result shown. Unless noted, no stated cut-off is given here; in the data, active means inhibition above about 22%; inactive means the rest.

SMILES | BaF3 tox | Ba/F3 V617F tox | bCat nuc transl | KLF5 inhibitor | MT stabilize HCS | IEC-6 tox | IEC-6 cytotox cf
Cc1ccc[n+](CC(=O)c2ccccc2)c1 | · | · | · | -11 | · | -5 | ·
COc1ccccc1CNC(=O)c1ccc(OC(F)F)c(OC)c1 | 0 | 0 | 0 | 0 | 4 | 35* | 2
Oc1cccc(CCC2CCCCN2Cc2cn[nH]c2-c2ccc3c(c2)OCO3)c1 (centres undefined) | 11 | 7 | -1 | 7 | 1 | 0 | ·
COc1cccc(NC(=O)CN(C)C(=O)c2c(-c3ccccc3)noc2C)c1 | · | · | · | -16 | · | 0 | ·
C=CCN=c1scc(-c2ccc3c(c2)NC(=O)CO3)n1/N=C(\C)c1ccccn1 | 91* | 100* | -1 | 57 | 6 | 41* | 31*
CC(C)(C)c1ccc(/C=N/Nc2cccc(C(=O)O)c2)cc1 | 3 | -3 | -2 | -121 | 2 | -2 | ·
CCC(=O)Nc1ccc2nc(C3CC3)n(Cc3ccccc3)c(=O)c2c1 | 2 | -1 | -3 | -24 | 1 | 1 | ·
COc1ccc(-c2n[nH]c3c2CN(C(=O)c2ccc(OC)c(OC)c2)CC3)cc1 | · | · | · | 29 | · | 40* | 22
NS(=O)(=O)c1ccc(CNc2ncnc3sccc23)cc1 | · | · | · | -26 | · | 2 | ·
CCOc1cc(NC(=O)c2cccs2)c(OCC)cc1NC(=O)CCC(=O)NCc1ccccn1 | 64* | 81* | 1 | 37 | · | 57* | 12
CCN(CC)c1ccc(/C=C/c2cccc[n+]2C)c(OC)c1 | · | · | · | 19 | · | 28* | 30*
CC(=O)c1ccc(OC(=O)Cc2cccc3ccccc23)cc1 | · | · | · | -34 | · | -3 | ·
O=C(Nc1ccc(N2CCN(C(=O)c3ccccc3)CC2)cc1)c1ccc([N+](=O)[O-])o1 | 77* | 99* | 1 | 23 | 15* | 85* | 35*
Cc1cc(C(=O)N2CCN(C/C=C/c3ccccc3)CC2)cs1 | 3 | 0 | · | 2 | 3 | 45* | -16
O=Cc1ccc2cccnc2n1 | 5 | 3 | -1 | 20 | 3 | 6 | ·
COc1ccccc1NC(=S)N(Cc1ccco1)Cc1cc2ccc(C)c(C)c2[nH]c1=O | 81* | 71* | · | 45 | 10 | 78* | 54*
O=S(=O)(Nc1cccc(-c2ccc(N3CCCCCC3)nn2)c1)c1ccc(C(F)(F)F)cc1 | · | · | · | -32 | · | 4 | ·
Cc1cc(C)c(S(=O)(=O)/N=C2\C=C(NS(=O)(=O)c3ccccc3)C(=O)c3ccccc32)c(C)c1 | · | · | · | 1 | · | 2 | ·
CCOC(=O)c1ccc(-c2c(-c3ccc4c(c3)OCO4)noc2-c2ccsc2)cc1F | · | · | · | -1 | · | 0 | ·
COc1ccc(CCNC(=O)CSc2nnc(CNC(=O)c3c(F)cccc3Cl)o2)cc1OC | · | · | · | -19 | · | 0 | ·
CCCCOC(=O)c1ccc(NC(C)=O)cc1 | 4 | 5 | 1 | -25 | 6 | 24* | 6
Nc1ccc(-c2nc3ccccc3[nH]2)cc1 | 9 | 4 | -1 | -169 | 7 | 4 | ·
COc1cc2ncnc(NCc3cccc(Cl)c3)c2cc1OC | 2 | 1 | -2 | 7 | 1 | 33* | 37*
Cc1cccc(/C=N\NC(=O)c2ccc(Cl)cc2)c1O | 2 | -1 | -1 | -50 | 2 | 23* | 51*
Cc1cccc(NC(=O)CSc2nc3ccccc3nc2N2CCCC2)c1 | · | · | · | -10 | · | 32* | 5
SMILES | BaF3 tox | Ba/F3 V617F tox | bCat nuc transl | KLF5 inhibitor | MT stabilize HCS | IEC-6 tox | IEC-6 cytotox cf
O=C(NCC1OCCc2ccccc21)c1cc(COc2c(F)cccc2F)on1 (centres undefined) | 103* | 98* | 0 | 36 | 3 | 82* | -10
COc1cccc(NC(=O)Nc2nc(-c3ccc(OC)c(OC)c3)cs2)c1 | · | · | · | 37 | · | 24* | 15
Cc1onc(-c2ccccc2)c1C(=O)OCC(=O)NCc1ccc(F)cc1 | 5 | 3 | 0 | 17 | 5 | 1 | ·
O=C(N/N=C/c1cccs1)c1ccc2ccccc2c1 | · | · | · | -55 | · | 29* | 12
CCOC(=O)c1ccc(-c2c(-c3cc(OC)c(OC)c(OC)c3)noc2C)cc1F | · | · | · | 59 | · | 76* | 57*
O=C1C2C3c4ccccc4C(Br)(c4ccccc43)C2C(=O)N1c1ccccc1O (centres undefined) | 1 | 0 | -2 | 9 | 6 | -4 | ·
CCN(c1ccccc1)S(=O)(=O)c1ccc(OC)c(NC(=O)CNCC(C)O)c1 (centres undefined) | 4 | 0 | 1 | -12 | 6 | -4 | ·
COC(=O)Cc1c(O)ccn(Cc2cccc3ccccc23)c1=O | 3 | 0 | · | -31 | 1 | -7 | ·
O=C(CCCN1C(=O)C(c2ccccc2)Oc2cccnc21)Nc1cccc(F)c1 (centres undefined) | · | · | · | -20 | · | -6 | ·
Cc1cc(C)cc(NS(=O)(=O)c2cnc(Cl)c(Cl)c2)c1 | 5 | -2 | -4 | -44 | 3 | -3 | ·
O=C(NNC(=O)c1cnccn1)c1ccc(Cl)c(Cl)c1 | · | · | · | 19 | · | 37* | 22
CCCc1[nH]n(-c2ccc(F)cc2)c(=O)c1C=NCC1CCCO1 (centres undefined) | 0 | -2 | -2 | 0 | 3 | -8 | ·
O=C(C#Cc1ccccc1)c1ccco1 | · | · | · | 54 | · | 101* | 28*
Cc1nn2c(NCCN(C)C)c3c(nc2c1-c1ccccc1)CCCC3 | 4 | 7 | 2 | -3 | · | 25* | 1
CCN(c1ccccc1)S(=O)(=O)c1ccc(Oc2ccc(-n3ccnc3)cc2)nc1 | 20 | 11 | · | -7 | 38 | 30* | 29*
COc1ccc(OC)c(-c2csc(NC(=O)c3ccc(F)cc3)n2)c1 | · | · | · | 19 | · | 34* | 16
CCn1nc(C)cc1-c1nnc(Sc2ncc([N+](=O)[O-])s2)n1C | · | · | · | 12 | · | 102* | 26*
Cc1ccnc(NS(=O)(=O)c2ccc(NC(=O)c3ccc4c(c3)OCCO4)cc2)n1 | 1 | -3 | 1 | -14 | 2 | 0 | ·
CCN1/C(=C/c2ccc3cc(C)ccc3[n+]2CC)Sc2cc(C)ccc21 | 85* | 99* | 3 | 17 | 4 | 35* | 34*
O=[N+]([O-])c1cc(C=Nc2cccc3c(O)cccc23)ccc1Cl | · | · | · | -13 | · | 33* | -4
ClC(Cl)(Cl)c1nc2ccccc2n2nncc12 | · | · | · | 31 | · | 82* | 31*
O=C(Nc1nc2cc3c(cc2s1)OCCO3)c1ccc([N+](=O)[O-])o1 | · | · | · | -75 | · | 90* | 24*
Clc1ccc(OCCN2CCN(c3ncnc4sccc34)CC2)cc1 | 73* | 66* | 0 | 6 | 4 | 26* | 10
Cc1ccc(CSc2ncn(-c3ccccc3)n2)cc1 | 7 | -1 | -10 | -16 | 2 | 2 | ·
CCOC(=O)c1[nH]cnc1C(=O)NC(C)C | 14 | 6 | -4 | -3 | 4 | 5 | ·
Oc1[nH]c2ccc(Br)cc2c1N=NC(=S)Nc1ccc(F)cc1 | 2 | 0 | 0 | 7 | · | 22* | 9
c1ccc(CCc2nc3ccccc3[nH]2)cc1 | 3 | -1 | 0 | -93 | 1 | -5 | ·
CC1(C)CC(=O)C2=C(C1)NC(Nc1nc3ccccc3o1)=NC2c1ccccn1 (centres undefined) | 9 | 3 | -1 | -1 | 7 | 23* | 9
CN(Cc1ccccc1)C1=CC(=[N+]2CCCC2)CC(C)(C)C1 | 73* | 94* | 1 | -4 | · | 31* | 28*
CCOc1ccc(S(=O)(=O)n2cc(F)c(=O)[nH]c2=O)cc1 | 60* | 44* | 0 | 11 | 2 | 86* | 13
